Where a SMILES comes first, the peptide text is derived from it. Bridges are numbered along the chain shown (N, C = ends). Roman numbers before positions name the chains, in order. The star is where a group is joined. X1 = O=C(Cn1cc(CCCC(=O)*)nn1)NC(COCc1cn(CCO[C@H]2O[C@H](CO)[C@@H](O)[C@H](O)[C@@H]2O)nn1)(COCc1cn(CCO[C@H]2O[C@H](CO)[C@@H](O)[C@H](O)[C@@H]2O)nn1)COCc1cn(CCO[C@H]2O[C@H](CO)[C@@H](O)[C@H](O)[C@@H]2O)nn1
Assays:
EJ xenograft tumor = experiment: Antitumor efficiency in EJ xenograft mice; format: in vivo, mouse; details: 500 μM, 100 μl, intravenous, five doses
Method in brief: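 BALB/c nude mice (6 to 8 weeks, 16 to 18 g) received 5 × 10⁶ EJ cells in 100 µl s.c. in the right flank. Mice were randomised into groups of n = 6. Saline, test compound (500 µM, 100 µl) or plerixafor (100 µM, 100 µl) was given i.v. by tail vein once a day for five doses. Tumor volume was measured by calipers and body weight recorded every other day.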

EJ cells = experiment: Colony formation assay; format: cell-based, human; details: versus saline and PepCXCR4
Method in brief: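 EJ cells (200 per well) were grown in DMEM in six-well plates at 37°C, 5% CO₂ until visible colonies appeared. Colonies were rinsed twice with saline, fixed in 4% paraformaldehyde for 15 min and stained with Giemsa for 10 to 30 min. They were photographed and counted. Colony formation efficiency = clones/inoculated cells × 100%.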

CD206 = CD206 (Homo sapiens, UniProt P22897); experiment: Microscale thermophoresis binding to CD206; details: Kd 3.48 μM versus mannose ~1000 μM
CD206, sequence (P22897 19-1456, species assumed): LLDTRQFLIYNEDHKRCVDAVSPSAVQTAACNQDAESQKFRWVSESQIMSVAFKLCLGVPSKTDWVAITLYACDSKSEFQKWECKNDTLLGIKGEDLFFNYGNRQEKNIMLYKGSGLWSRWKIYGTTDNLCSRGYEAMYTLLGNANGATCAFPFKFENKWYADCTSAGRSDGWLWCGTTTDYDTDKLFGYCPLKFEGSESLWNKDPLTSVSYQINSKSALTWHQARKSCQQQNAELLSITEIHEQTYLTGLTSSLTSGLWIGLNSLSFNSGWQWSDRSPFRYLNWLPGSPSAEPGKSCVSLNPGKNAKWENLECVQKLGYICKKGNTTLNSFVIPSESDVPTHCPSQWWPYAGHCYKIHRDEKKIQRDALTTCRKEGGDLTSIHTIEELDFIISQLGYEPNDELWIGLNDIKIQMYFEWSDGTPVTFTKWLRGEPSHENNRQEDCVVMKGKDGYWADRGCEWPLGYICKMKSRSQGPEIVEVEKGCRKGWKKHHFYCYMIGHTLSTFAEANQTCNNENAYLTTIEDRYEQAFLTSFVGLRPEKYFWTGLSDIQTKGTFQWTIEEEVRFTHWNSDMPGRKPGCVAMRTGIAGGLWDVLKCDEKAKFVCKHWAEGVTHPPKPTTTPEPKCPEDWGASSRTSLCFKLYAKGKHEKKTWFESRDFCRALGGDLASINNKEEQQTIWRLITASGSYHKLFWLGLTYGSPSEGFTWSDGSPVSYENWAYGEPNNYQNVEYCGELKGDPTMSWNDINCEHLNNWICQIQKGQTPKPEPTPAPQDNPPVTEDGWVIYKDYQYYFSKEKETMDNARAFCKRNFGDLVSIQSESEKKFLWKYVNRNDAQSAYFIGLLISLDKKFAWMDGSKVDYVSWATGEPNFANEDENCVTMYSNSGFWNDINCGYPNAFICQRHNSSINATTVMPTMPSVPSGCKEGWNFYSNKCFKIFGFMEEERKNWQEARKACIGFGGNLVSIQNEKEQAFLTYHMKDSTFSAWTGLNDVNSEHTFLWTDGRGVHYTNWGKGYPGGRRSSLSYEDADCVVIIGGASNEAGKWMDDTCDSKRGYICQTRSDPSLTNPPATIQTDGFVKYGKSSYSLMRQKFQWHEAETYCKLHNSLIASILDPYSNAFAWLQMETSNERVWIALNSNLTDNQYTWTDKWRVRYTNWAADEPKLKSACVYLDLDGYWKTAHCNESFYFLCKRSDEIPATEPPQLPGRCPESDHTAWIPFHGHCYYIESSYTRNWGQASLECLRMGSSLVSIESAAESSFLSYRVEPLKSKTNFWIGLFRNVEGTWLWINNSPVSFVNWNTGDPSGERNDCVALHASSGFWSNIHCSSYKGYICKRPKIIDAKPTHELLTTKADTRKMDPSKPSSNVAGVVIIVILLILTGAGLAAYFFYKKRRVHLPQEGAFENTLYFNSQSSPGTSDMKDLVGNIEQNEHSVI

[1] = tested on: MB49-Luc orthotopic bladder cancer; details: mouse, in vivo

Compound: CC(C)C[C@H](NC(=O)[C@H](Cc1ccc(O)cc1)NC(=O)CNC(=O)[C@H](CC(C)C)NC(=O)[C@@H]1CCCN1C(=O)CCCc1cn(CC(=O)NC(COCc2cn(CCO[C@H]3O[C@H](CO)[C@@H](O)[C@H](O)[C@@H]3O)nn2)(COCc2cn(CCO[C@H]3O[C@H](CO)[C@@H](O)[C@H](O)[C@@H]3O)nn2)COCc2cn(CCO[C@H]3O[C@H](CO)[C@@H](O)[C@H](O)[C@@H]3O)nn2)nn1)C(=O)NCC(=O)NCCCC[C@H](NC(=O)[C@H](CCCCN)NC(=O)[C@H](CC(=O)O)NC(=O)[C@@H]1CCCN1C(=O)[C@H](CCCNC(=N)N)NC(=O)[C@H](Cc1c[nH]cn1)NC(=O)[C@H](Cc1c[nH]c2ccccc12)NC(=O)[C@H](CO)NC(=O)[C@H](C)NC(=O)CNC(=O)[C@@H](N)CC(C)C)C(=O)N[C@@H](CC(C)C)C(=O)N[C@H](C(=O)N[C@@H](Cc1ccccc1)C(=O)N[C@@H](Cc1ccccc1)C(=O)N[C@@H](C)C(=O)N[C@@H](CCC(=O)O)C(=O)N[C@@H](CS)C(=O)NCC(=O)O)C(C)C [bsGP] (I: H-LGASWHRPDKKLVFFAECG-OH / II: X1-PLGYLG; amide I:11-II:C; N-terminus and C-terminus assumed)
- body weight loss, EJ xenograft (EJ xenograft tumor): no obvious loss of body weight
- cell proliferation capacity (EJ cells): substantially decreased
- affinity relative to mannose (CD206): about 300 fold
- recurrence rate [1]: 22%
- survival rate at 60 days [1]: 78%

Reference: paper PMC9977173 (Science Advances, 2023)
